Test results: publication PMC9534497 (Science Advances, 2022)

Key:
[1] = Stability of ATP binding of DnaA at 4°, 30° or 42°C, filter retention assay; set-up: species or system E. coli
Procedure, shortened: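 Purified DnaA (1.9 μM) was loaded with 1 μM [α-32P]ATP in PP-60 buffer for 15 min at 4°C, then held at 4°, 30° or 42°C. Aliquots were withdrawn at timed intervals. Bound nucleotide was measured by retention on nitrocellulose filters and scintillation counting.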

[2] = DTSSP cross-linking for higher-oligomer forms of DnaA; format: biochemical, E. coli; conditions: ATP form treated with DTSSP
[3] = ThermoFluor assay, melting point of DnaA proteins; format: physicochemical, E. coli
E. coli EH3827 = assay: In vivo replication assay, poriC transformation of ∆dnaA cells; format: cell-based; conditions: 0.1 or 0.2% arabinose, versus DnaA WT
E. coli MG1655 = assay: Growth of wild-type host on overexpression of DnaA; format: cell-based; conditions: 30°C, WT host
[4] = test system: E. coli CM742 (dnaA46ts) carrying pRD (seqA); assay: Growth of dnaA46ts cells with SeqA-expressing plasmid pRD; format: cell-based; conditions: 30°C, IPTG 50 μM (SeqA expressed), no arabinose, 0.2% arabinose or 0.2% glucose
Procedure, shortened: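 Cells carrying the IPTG-inducible seqA plasmid were made competent on LB-agar with tetracycline and 50 μM IPTG. They were transformed with pBAD-based dnaA plasmids and selected at 30°C on tetracycline (12.5 μg/ml) plus ampicillin (100 μg/ml). Single colonies were grown in LB to OD600 ~0.1. Equal OD units were replica-plated with no sugar, 0.2% arabinose or 0.2% glucose.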

E. coli CM742 (dnaA46ts) = assay: Flow cytometry, total DNA content per cell; format: cell-based; conditions: 30°C, 0.2% arabinose, rifampicin and cephalexin 2.5 hours
Procedure, shortened: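 Host is dnaA46ts E. coli transformed with pBAD-derived plasmids carrying wild-type or mutant dnaA under an arabinose promoter. Overnight LB cultures with antibiotics were diluted to OD600 ~0.005 and grown 45 min. Each culture was split: one half got 0.2% arabinose, the other 0.2% glucose. At 30°C to OD600 0.15, then rifampicin (150 μg/ml) plus cephalexin (10 μg/ml) for 2.5 h; DNA content measured by flow cytometry.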

[5] = test system: E. coli EH3287 (∆dnaA/pgsA^+); assay: Subcellular fractionation and immunoblotting of DnaA; format: cell-based; conditions: 0.2% arabinose for 90 min
Procedure, shortened: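 ΔdnaA/pgsA+ cells carrying arabinose-inducible dnaA alleles were grown to OD600 ~0.1, then induced with 0.2% arabinose for 90 min. Lysis used lysozyme (300 μg/ml) plus three freeze-thaw cycles. Cytosol and membranes were separated at 44,000 rpm for 30 min. Membranes were solubilized in octyl-thio-glucoside or CHAPS, recentrifuged and dialysed overnight. Protein levels are relative to wild type, averaged over three biological replicates.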

[6] = ThermoFluor assay with SUVs composed of DOPG; format: physicochemical, E. coli; conditions: ATP-bound form
Procedure, shortened: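 DnaA (10 μM) was pre-incubated with 5 mM ATP on ice for 15 min, then mixed with DOPG small unilamellar vesicles at the stated concentrations. SYPRO Orange (50× dilution) was added to 50 μl final volume. Fluorescence was recorded from 25° to 95°C at 1 min/°. Tm and −dF/dT came from a variable-slope sigmoidal fit.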

[7] = 37°C, at least 60 min, not challenged with acidic phospholipids; cited from earlier work
[8] = 4° and 30°C, with reduced affinity
[9] = protein 5 μM with ATP 5 mM (Fig. 2)
[10] = ATP-bound form, protein 10 μM, ATP 5 mM, no SUVs (Fig. 7C)

B1: DnaA(D118Q): DnaA mutant, Asp^118 in the linker domain substituted with Gln (protein)
chain: MSLSLWQQCLARLQDELPATEFSMWIRPLQAELSDNTLALYAPNRFVLDWVRDKYLNNINGLLTSFCGADAPQLRFEVGTKPVTQTPQAAVTSNVAAPAQVAQTQPQRAAPSTRSGWQNVPAPAEPTYRSNVNVKHTFDNFVEGKSNQLARAAARQVADNPGGAYNPLFLYGGTGLGKTHLLHAVGNGIMARKPNAKVVYMHSERFVQDMVKALQNNAIEEFKRYYRSVDALLIDDIQFFANKERSQEEFFHTFNALLEGNQQIILTSDRYPKEINGVEDRLKSRFGWGLTVAIEPPELETRVAILMKKADENDIRLPGEVAFFIAKRLRSNVRELEGALNRVIANANFTGRAITIDFVREALRDLLALQEKLVTIDNIQKTVAEYYKIKVADLLSKRRSRSVARPRQMAMALAKELTNHSLPEIGDAFGGRDHTTVLHACRKIEQLREESHDIKEDFSNLIRTLSS
modifications: left off: His10, N-terminal, state not stated
retention of bound ATP [1, 8]: maintained its ATP form | formation of higher-order oligomer assemblies [2]: higher-order oligomer assemblies were not formed | melting point [3, 9]: 49 °C | reduction in the number of transformants (E. coli EH3827): at least 50 fold | growth of the host on induced expression (E. coli MG1655): no growth defect | growth on LB-agar plates [4]: showed growth at 30 °C | overreplication / DNA content per cell upon induction of DnaA (E. coli CM742 (dnaA46ts)): more extensive | DnaA in OTG-solubilized membrane fraction (immunoblotting) [5]: abundant accumulation in the membrane

B2: DnaA(A184V): control DnaA mutant defective in ATP binding, changed residue within nucleotide-binding pocket of domain III (protein, UniProt P03004 1-467, looked up, variant A184V)
Chromosomal replication …: MSLSLWQQCLARLQDELPATEFSMWIRPLQAELSDNTLALYAPNRFVLDWVRDKYLNNINGLLTSFCGADAPQLRFEVGTKPVTQTPQAAVTSNVAAPAQVAQTQPQRAAPSTRSGWDNVPAPAEPTYRSNVNVKHTFDNFVEGKSNQLARAAARQVADNPGGAYNPLFLYGGTGLGKTHLLHVVGNGIMARKPNAKVVYMHSERFVQDMVKALQNNAIEEFKRYYRSVDALLIDDIQFFANKERSQEEFFHTFNALLEGNQQIILTSDRYPKEINGVEDRLKSRFGWGLTVAIEPPELETRVAILMKKADENDIRLPGEVAFFIAKRLRSNVRELEGALNRVIANANFTGRAITIDFVREALRDLLALQEKLVTIDNIQKTVAEYYKIKVADLLSKRRSRSVARPRQMAMALAKELTNHSLPEIGDAFGGRDHTTVLHACRKIEQLREESHDIKEDFSNLIRTLSS
retention of bound ATP [1, 8]: maintained its ATP form | melting point [3, 9]: 49 °C | reduction in the number of transformants (E. coli EH3827): at least 50 fold | growth on LB-agar plates [4]: showed growth at 30 °C | overreplication / DNA content per cell upon induction of DnaA (E. coli CM742 (dnaA46ts)): more extensive

B3: mutant DnaA protein where Asp^118 is substituted with Gly: DnaA mutant, Asp^118 substituted with Gly (protein, UniProt P03004 1-467, looked up, variant D118G)
Chromosomal replication …: MSLSLWQQCLARLQDELPATEFSMWIRPLQAELSDNTLALYAPNRFVLDWVRDKYLNNINGLLTSFCGADAPQLRFEVGTKPVTQTPQAAVTSNVAAPAQVAQTQPQRAAPSTRSGWGNVPAPAEPTYRSNVNVKHTFDNFVEGKSNQLARAAARQVADNPGGAYNPLFLYGGTGLGKTHLLHAVGNGIMARKPNAKVVYMHSERFVQDMVKALQNNAIEEFKRYYRSVDALLIDDIQFFANKERSQEEFFHTFNALLEGNQQIILTSDRYPKEINGVEDRLKSRFGWGLTVAIEPPELETRVAILMKKADENDIRLPGEVAFFIAKRLRSNVRELEGALNRVIANANFTGRAITIDFVREALRDLLALQEKLVTIDNIQKTVAEYYKIKVADLLSKRRSRSVARPRQMAMALAKELTNHSLPEIGDAFGGRDHTTVLHACRKIEQLREESHDIKEDFSNLIRTLSS
melting point [3, 9]: 55 °C

B4: DnaA(L366K): DnaA with substitution L366K in the AAA+ membrane-binding region (protein, UniProt P03004 1-467, looked up, variant L366K)
Chromosomal replication …: MSLSLWQQCLARLQDELPATEFSMWIRPLQAELSDNTLALYAPNRFVLDWVRDKYLNNINGLLTSFCGADAPQLRFEVGTKPVTQTPQAAVTSNVAAPAQVAQTQPQRAAPSTRSGWDNVPAPAEPTYRSNVNVKHTFDNFVEGKSNQLARAAARQVADNPGGAYNPLFLYGGTGLGKTHLLHAVGNGIMARKPNAKVVYMHSERFVQDMVKALQNNAIEEFKRYYRSVDALLIDDIQFFANKERSQEEFFHTFNALLEGNQQIILTSDRYPKEINGVEDRLKSRFGWGLTVAIEPPELETRVAILMKKADENDIRLPGEVAFFIAKRLRSNVRELEGALNRVIANANFTGRAITIDFVREALRDKLALQEKLVTIDNIQKTVAEYYKIKVADLLSKRRSRSVARPRQMAMALAKELTNHSLPEIGDAFGGRDHTTVLHACRKIEQLREESHDIKEDFSNLIRTLSS
melting point [3, 10]: 54 °C | melting point (peak) ([6]; 25 μM DOPG SUVs (Fig. 7D)): 50 °C | melting point (peak) ([6]; 100 μM DOPG SUVs (Fig. 7E)): did not shift further | DnaA in OTG-solubilized membrane fraction (immunoblotting) [5]: retained in the OTG-solubilized membrane fractions

B5: DnaA(WT): wild-type E. coli chromosomal replication initiator protein DnaA, purified 10× histidine-tagged (protein)
chain: MSLSLWQQCLARLQDELPATEFSMWIRPLQAELSDNTLALYAPNRFVLDWVRDKYLNNINGLLTSFCGADAPQLRFEVGTKPVTQTPQAAVTSNVAAPAQVAQTQPQRAAPSTRSGWDNVPAPAEPTYRSNVNVKHTFDNFVEGKSNQLARAAARQVADNPGGAYNPLFLYGGTGLGKTHLLHAVGNGIMARKPNAKVVYMHSERFVQDMVKALQNNAIEEFKRYYRSVDALLIDDIQFFANKERSQEEFFHTFNALLEGNQQIILTSDRYPKEINGVEDRLKSRFGWGLTVAIEPPELETRVAILMKKADENDIRLPGEVAFFIAKRLRSNVRELEGALNRVIANANFTGRAITIDFVREALRDLLALQEKLVTIDNIQKTVAEYYKIKVADLLSKRRSRSVARPRQMAMALAKELTNHSLPEIGDAFGGRDHTTVLHACRKIEQLREESHDIKEDFSNLIRTLSS
modifications: left off: His10, N-terminal, state not stated
retention of bound ATP ([1]; 4°, 30° and 42°C, up to 60 min): retained ATP at different temperatures comparably | melting point [3, 10]: approximately 57 °C | melting point [3, 9]: 57 °C | melting point (peak) ([6]; 100 μM DOPG SUVs (Fig. 7E)): 44 °C | DnaA in OTG-solubilized membrane fraction (immunoblotting) [5]: retained in the OTG-solubilized membrane fractions | ATP-DnaA complex remaining intact [7]: > 90%

B6: Apo-DnaA: DnaA protein without bound nucleotide, ground or inactive state (protein, UniProt P03004 1-467, looked up)
Chromosomal replication …: MSLSLWQQCLARLQDELPATEFSMWIRPLQAELSDNTLALYAPNRFVLDWVRDKYLNNINGLLTSFCGADAPQLRFEVGTKPVTQTPQAAVTSNVAAPAQVAQTQPQRAAPSTRSGWDNVPAPAEPTYRSNVNVKHTFDNFVEGKSNQLARAAARQVADNPGGAYNPLFLYGGTGLGKTHLLHAVGNGIMARKPNAKVVYMHSERFVQDMVKALQNNAIEEFKRYYRSVDALLIDDIQFFANKERSQEEFFHTFNALLEGNQQIILTSDRYPKEINGVEDRLKSRFGWGLTVAIEPPELETRVAILMKKADENDIRLPGEVAFFIAKRLRSNVRELEGALNRVIANANFTGRAITIDFVREALRDLLALQEKLVTIDNIQKTVAEYYKIKVADLLSKRRSRSVARPRQMAMALAKELTNHSLPEIGDAFGGRDHTTVLHACRKIEQLREESHDIKEDFSNLIRTLSS
modifications: nucleotide-free
melting point ([3]; Apo form, no ATP): 44 °C

B7: DnaA(D118A) (protein, UniProt P03004 1-467, looked up, variant D118A)
Chromosomal replication …: MSLSLWQQCLARLQDELPATEFSMWIRPLQAELSDNTLALYAPNRFVLDWVRDKYLNNINGLLTSFCGADAPQLRFEVGTKPVTQTPQAAVTSNVAAPAQVAQTQPQRAAPSTRSGWANVPAPAEPTYRSNVNVKHTFDNFVEGKSNQLARAAARQVADNPGGAYNPLFLYGGTGLGKTHLLHAVGNGIMARKPNAKVVYMHSERFVQDMVKALQNNAIEEFKRYYRSVDALLIDDIQFFANKERSQEEFFHTFNALLEGNQQIILTSDRYPKEINGVEDRLKSRFGWGLTVAIEPPELETRVAILMKKADENDIRLPGEVAFFIAKRLRSNVRELEGALNRVIANANFTGRAITIDFVREALRDLLALQEKLVTIDNIQKTVAEYYKIKVADLLSKRRSRSVARPRQMAMALAKELTNHSLPEIGDAFGGRDHTTVLHACRKIEQLREESHDIKEDFSNLIRTLSS
retention of bound ATP ([1]; 4°, 30° and 42°C, up to 60 min): retained ATP at different temperatures comparably | melting point [3, 9]: no shift
